Measured values of several laboratories.
Lines come from different studies, so protocols differ. Values after ≈ are worked out from the molar mass of the structure shown.

For `CC(Cc1ccc(O)cc1)NCC(O)c1cc(O)cc(O)c1` (stereo not drawn), the IC50 was 0.12 µM (THP-1; TNF-α release, inhibitor; 17 h, LPS-stimulated).
For `O=c1[nH]cnc2c1nnn2-c1cccc(Cl)c1`, the IC50 was greater than 100 µM (Chikungunya virus; viral replication, luciferase; BHK-21; 16 h).
The MIC of `C[C@H]1COc2c(N3CCN(C)CC3)c(F)cc3c(=O)c(C(=O)O)cn1c23` is reported as greater than 4 µg/mL (Haemophilus influenzae; microbial growth).
`O=c1c(O)c(-c2ccc(O[C@@H]3O[C@H](CO)[C@@H](O)[C@H](O)[C@H]3O)c(O)c2)oc2cc(O)cc(O)c12` has an IC50 of 28.5 µg/mL (DPPH scavenging, absorbance).
The IC50 of `CCCCCCCCCOc1ccc2[nH]cc(CCN)c2c1` is reported as 7.3 µM (FaDu; cell growth or viability; 72 h).
The MIC of `CO/N=C1\CN(c2nc3c(cc2F)c(=O)c(C(=O)O)cn3C2CC2)CC1CN` (stereo not drawn) is reported as 2 µg/mL (≈ 5.14 µM) (Haemophilus influenzae; microbial growth).
The IC50 of `Cc1ccc(C2CC2C(=O)NC(C(N)=O)c2ccccc2)cc1C` (stereo not drawn) is reported as greater than 100 µM (Chikungunya virus; viral replication, luciferase; BHK-21; 16 h).
`COc1c(N2CCNC(C)C2)c(F)cc2c(=O)c(C(=O)O)cn(C3CC3)c12` (stereo not drawn) has an MIC of greater than 4 µg/mL (Haemophilus influenzae; microbial growth).
The IC50 of `O=C(Nc1ncc([N+](=O)[O-])s1)c1cc(Cl)ccc1Cl` is reported as 8.3 µM (Chikungunya virus; viral replication, luciferase; BHK-21; 16 h).
For `CC(C)=CCC/C(C)=C/COc1cc(O)cc(O)c1C(=O)c1ccccc1`, the IC50 was 2330 µM (DPPH scavenging, absorbance; 30 min).
`COc1c2c(cc3c1OCO3)[C@]13C=C[C@H](OC)C[C@@H]1[N@](C2)C[C@H]3OC(=O)c1ccc2ccccc2c1` has an IC50 of greater than 10 µM (SAOS-2; cell growth or viability, WST-1).
`O=C1O[C@H]([C@@H](O)CO)C(O)=C1O` gave an IC50 of 10.2 µM (DPPH scavenging).
